Measurements published in ChEMBL document CHEMBL1139439, “Folate-synthesizing enzyme system as target for development of inhibitors and inhibitor combinations against Candida albicans-synthesis and biological activity of new 2,4-diaminopyrimidines and 4'-substituted 4-aminodiphenyl sulfones” (J Med Chem, 2004).
pIC50: −log10 of the molar value.

Columns and labels:
Dihydrofolate reductase [1] = target: T1, Dihydrofolate reductase (Candida albicans, UniProt P22906); test: Inhibitory activity against cell free dihydrofolate reductase (DHFR) from Candida albicans; conditions: read-out: I50
T1 sequence (P22906 whole entry): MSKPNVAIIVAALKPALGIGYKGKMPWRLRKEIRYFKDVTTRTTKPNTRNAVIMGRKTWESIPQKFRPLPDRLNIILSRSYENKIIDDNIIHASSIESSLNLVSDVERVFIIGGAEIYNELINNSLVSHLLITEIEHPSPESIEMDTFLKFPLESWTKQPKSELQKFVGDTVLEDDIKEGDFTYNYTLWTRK

Dihydrofolate reductase [2] = target: T2, Dihydrofolate reductase (Rattus norvegicus, UniProt Q920D2); test: Inhibitory activity against cell free dihydrofolate reductase (DHFR) from rat; conditions: for pIC50: read-out: I50
T2 sequence (Q920D2 whole entry): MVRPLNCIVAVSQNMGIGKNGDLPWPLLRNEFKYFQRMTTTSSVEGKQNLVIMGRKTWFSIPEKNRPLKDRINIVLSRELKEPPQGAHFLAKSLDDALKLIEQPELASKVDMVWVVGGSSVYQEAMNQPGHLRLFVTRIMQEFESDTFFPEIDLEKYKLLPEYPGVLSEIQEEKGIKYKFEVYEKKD

Candida albicans [3] = test: Inhibitory effect on Candida albicans YEM15 CDR1CDR2up Strain; assay type: functional
In short: (§1)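 MICs were determined by serial dilution in RPMI medium. MIC is the lowest concentration giving culture turbidity ≤20% of the control culture.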

Candida albicans [4] = test: Inhibitory effect on Candida albicans YEM27 quad deletion Strain; assay type: functional; in short: as §1
Nakaseomyces glabratus [5] = test: Inhibitory effect on Candida glabrata YEM88 CgCDR1 CgCDR2up Strain; assay type: functional
In short: (§2)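 For C. glabrata strains, MICs were determined by serial dilution in RPMI medium and read after 48 h. MIC is the lowest concentration giving turbidity ≤20% of the control culture.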

Candida albicans [6] = test: Inhibitory effect on Candida albicans YEM12 Strain; assay type: functional; in short: as §1
Nakaseomyces glabratus [7] = test: Inhibitory effect on Candida glabrata YEM75 WT Strain; assay type: functional; in short: as §2
Candida albicans [8] = test: Inhibitory effect on Candida albicans YEM13 BENup Strain; assay type: functional; in short: as §1
Nakaseomyces glabratus [9] = test: Inhibitory effect on Candida glabrata YEM216 pCDR1pCDR2pBEN YEM75 WT Strain; assay type: functional; in short: as §2
Candida albicans [10] = test: Inhibitory effect on Candida albicans wild type YEM30 Strain; assay type: functional; in short: as §1
Candida albicans [11] = test: Inhibitory effect on Candida albicans wild type YEM14 Strain; assay type: functional; in short: as §1
[12] = Inhibitory activity against dihydropteroic acid synthase (SYN) from candida albicans; conditions: read-out: I50
In short: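 Partially purified SYN extract was prepared from C. albicans ATCC 11651 and incubated with sulfones at pH 8.4. Periodic samples were quenched with trichloroacetic acid, and folate formed was quantified by bioassay with folate-requiring Streptococcus faecium. I50 is the concentration giving a 50% decrease in dihydropteroic acid production versus the uninhibited control.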

[13] = Inhibitory activity against dihydropteroic acid synthase (SYN) from Mycobacterium lufu (DDS resistant); conditions: read-out: I50
[14] = Inhibitory activity against dihydropteroic acid synthase (SYN) from Escherichia coli; conditions: read-out: I50
[15] = Inhibitory activity against dihydropteroic acid synthase (SYN) from Mycobacterium lufu (DDS sensitive); conditions: read-out: I50
[16] = target: T3, Dihydropteroate synthetase, putative (Plasmodium berghei str. ANKA, UniProt A0A113T0T6); test: (§3) Inhibitory activity against dihydropteroic acid synthase (SYN) from Plasmodium berghei; conditions: read-out: I50
T3 sequence (A0A113T0T6 whole entry): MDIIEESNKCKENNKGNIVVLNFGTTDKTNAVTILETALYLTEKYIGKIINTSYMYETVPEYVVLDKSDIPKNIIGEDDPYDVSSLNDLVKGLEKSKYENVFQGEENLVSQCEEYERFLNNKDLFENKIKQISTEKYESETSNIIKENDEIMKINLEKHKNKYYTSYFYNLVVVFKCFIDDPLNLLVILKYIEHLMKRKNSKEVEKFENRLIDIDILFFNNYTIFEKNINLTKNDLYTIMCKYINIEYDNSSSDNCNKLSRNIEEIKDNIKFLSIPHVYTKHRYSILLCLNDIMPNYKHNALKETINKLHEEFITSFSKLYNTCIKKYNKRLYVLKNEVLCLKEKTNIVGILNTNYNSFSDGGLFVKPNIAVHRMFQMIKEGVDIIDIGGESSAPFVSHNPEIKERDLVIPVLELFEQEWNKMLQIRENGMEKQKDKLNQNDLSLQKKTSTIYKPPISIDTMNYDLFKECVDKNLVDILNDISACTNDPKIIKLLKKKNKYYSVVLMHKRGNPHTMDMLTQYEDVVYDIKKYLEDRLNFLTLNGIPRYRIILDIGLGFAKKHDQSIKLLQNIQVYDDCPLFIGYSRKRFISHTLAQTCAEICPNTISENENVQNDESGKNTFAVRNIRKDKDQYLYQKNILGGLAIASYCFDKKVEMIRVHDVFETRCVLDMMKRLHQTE

[17] = target: T4, Dihydropteroate synthetase, putative (Plasmodium berghei str. ANKA) (UniProt A0A113T0T6); test: as §3
T4 sequence (whole entry): T3 sequence (A0A113T0T6 whole entry)

## Nc1ncc(NCc2cccc(Cl)c2)c(N)n1
Dihydrofolate reductase [1]
  pIC50: 4.86
Dihydrofolate reductase [2]
  pIC50: 4.30

## COc1ccc(Cc2cnc(N)nc2N)cc1OCCCCN1C(=O)c2ccccc2C1=O
Dihydrofolate reductase [1]
  pIC50: 7.21
Candida albicans [3]
  MIC: > 64 µg/mL
Candida albicans [4]
  MIC: > 64 µg/mL
Nakaseomyces glabratus [5]
  MIC: > 64 µg/mL
Candida albicans [6]
  MIC: > 64 µg/mL
Nakaseomyces glabratus [7]
  MIC: > 64 µg/mL
Dihydrofolate reductase [2]
  pIC50: 5.75
Candida albicans [8]
  MIC: > 64 µg/mL
Nakaseomyces glabratus [9]
  MIC: > 64 µg/mL
Candida albicans [10]
  MIC: > 64 µg/mL
Candida albicans [11]
  MIC: > 64 µg/mL

## Nc1ncc(CSc2ccc3ccccc3c2)c(N)n1
Dihydrofolate reductase [1]
  pIC50: 4.51
Dihydrofolate reductase [2]
  I50: 110.6 uM l-1

## COc1ccc(CNc2cnc(N)nc2N)cc1
Dihydrofolate reductase [1]
  pIC50: 4.28
Dihydrofolate reductase [2]
  I50: 146.2 uM l-1

## COc1cc(COc2cnc(N)nc2N)ccc1OCCCc1ccccc1
Dihydrofolate reductase [1]
  pIC50: 5.21
Dihydrofolate reductase [2]
  pIC50: 4.23

## Nc1ncc(OCc2ccccc2)c(N)n1
Dihydrofolate reductase [1]
  pIC50: 5.91
Dihydrofolate reductase [2]
  pIC50: 5.00

## Nc1ncc(Cc2cccc3ccccc23)c(N)n1
Dihydrofolate reductase [1]
  pIC50: 4.27
Dihydrofolate reductase [2]
  pIC50: 4.53

## Nc1ncc(NCc2ccccc2Cl)c(N)n1
Dihydrofolate reductase [1]
  pIC50: 5.18
Dihydrofolate reductase [2]
  pIC50: 4.15

## COc1cc(COc2cnc(N)nc2N)ccc1OCCCNS(=O)(=O)c1ccc(C)cc1
Dihydrofolate reductase [1]
  pIC50: 6.27
Dihydrofolate reductase [2]
  pIC50: 5.34

## COc1ccc(COc2cnc(N)nc2N)cc1
Dihydrofolate reductase [1]
  pIC50: 4.58
Dihydrofolate reductase [2]
  pIC50: 4.00

## Nc1ncc(OCc2ccc(OCc3ccccc3)cc2)c(N)n1
Dihydrofolate reductase [1]
  pIC50: 5.55
Dihydrofolate reductase [2]
  pIC50: 4.40

## Nc1ccc(S(=O)(=O)c2ccc(N)cc2)cc1 [DAPSONE]
[12]
  pIC50: 5.75
[13]
  pIC50: 5.93
[14]
  pIC50: 4.46
[15]
  pIC50: 5.92
[16]
  pIC50: 4.91

## CC(C)(C)c1ccc(COc2cnc(N)nc2N)cc1
Dihydrofolate reductase [1]
  pIC50: 4.62
Dihydrofolate reductase [2]
  I50: 106 uM l-1

## COC(=O)c1ccc(S(=O)(=O)c2ccc(N)cc2)cc1
[13]
  pIC50: 4.86
[14]
  pIC50: 3.83
[15]
  pIC50: 4.93
[16]
  pIC50: 3.83

## Cc1nc(N)nc(N)c1CCc1ccccc1
Dihydrofolate reductase [1]
  pIC50: 5.38
Dihydrofolate reductase [2]
  pIC50: 4.89

## Nc1ncc(CNc2ccccc2)c(N)n1
Dihydrofolate reductase [1]
  pIC50: 4.23
Dihydrofolate reductase [2]
  I50: 133.1 uM l-1

## Nc1ccc(S(=O)(=O)c2ccc(Cl)cc2)cc1
[12]
  pIC50: 4.84
[13]
  pIC50: 4.73
[15]
  pIC50: 4.89

## NNC(=O)c1ccc(S(=O)(=O)c2ccc(N)cc2)cc1
[13]
  pIC50: 5.02
[14]
  pIC50: 3.81
[15]
  pIC50: 4.90
[17]
  I50: 76.5 µM

## Nc1ccc(S(=O)(=O)c2ccc(C(=O)O)cc2)cc1
[12]
  pIC50: 5.56
[13]
  pIC50: 5.50
[14]
  pIC50: 4.13
[15]
  pIC50: 5.44

## CC(=O)Nc1ccc(S(=O)(=O)c2ccc(N)cc2)cc1 [MONO-N-ACETYL DAPSONE]
[13]
  pIC50: 5.39
[14]
  pIC50: 4.12
[15]
  pIC50: 5.15
[16]
  pIC50: 4.48

## Cc1nc(N)nc(N)c1OCc1ccc(Cl)c(Cl)c1
Dihydrofolate reductase [1]
  pIC50: 5.87
Dihydrofolate reductase [2]
  pIC50: 5.34

## COc1ccc(S(=O)(=O)c2ccc(N)cc2)cc1
[12]
  pIC50: 5.04
[13]
  pIC50: 5.03
[14]
  pIC50: 3.89
[15]
  pIC50: 5.12

## Nc1ncc(NCc2ccc3ccccc3c2)c(N)n1
Dihydrofolate reductase [1]
  pIC50: 4.79
Dihydrofolate reductase [2]
  pIC50: 4.15

## Cc1nc(N)nc(N)c1CCCc1ccccc1
Dihydrofolate reductase [1]
  pIC50: 5.00
Dihydrofolate reductase [2]
  pIC50: 6.09

## COc1cc(Cc2cnc(N)nc2N)cc(OC)c1OCCCNc1ccc(N(C)C)cc1
Dihydrofolate reductase [1]
  pIC50: 6.01

## CNc1ccc(S(=O)(=O)c2ccc(N)cc2)cc1
[12]
  pIC50: 5.55
[13]
  pIC50: 5.70
[14]
  pIC50: 4.34
[15]
  pIC50: 5.89
[16]
  pIC50: 4.57

## Nc1ncc(NCc2cccc3ccccc23)c(N)n1
Dihydrofolate reductase [1]
  pIC50: 5.86
Dihydrofolate reductase [2]
  pIC50: 5.23

## Cc1nc(N)nc(N)c1Cc1ccccc1
Dihydrofolate reductase [1]
  pIC50: 5.73
Dihydrofolate reductase [2]
  pIC50: 5.47
